Values after ≈ are worked out from the molar mass of the structure shown.
What was measured:
Type in all cases: functional
[1] = tested on: Haemophilus influenzae; test: Antibacterial activity against beta-lactamase nonproducing ampicillin resistant Haemophilus influenzae group IIc isolates with acrR aminoacid substitution mutation by broth microdilution method
[2] = tested on: Haemophilus influenzae; test: Antibacterial activity against beta-lactamase nonproducing ampicillin susceptible Haemophilus influenzae isolate by broth microdilution method
Summary of the method: (§1)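 Clinical isolates were tested by broth microdilution in Haemophilus test medium following CLSI guidelines, with H. influenzae ATCC 49247 as the QC strain. β-Lactamase was detected by chromogenic nitrocefin test. ftsI was PCR-amplified and sequenced across nt 936–1640 (aa 327–540). Classes: BLNAS (no mechanism), BLNAR (ftsI substitutions), BLPAR (β-lactamase only), BLPACR (both). Agents tested were amoxicillin, amoxicillin-clavulanate (2:1), cefaclor, cefuroxime, cefotaxime and cefixime.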

[3] = tested on: Haemophilus influenzae; test: Antibacterial activity against beta-lactamase producing amoxicillin-clavulanic acid-resistant Haemophilus influenzae isolate assessed as percent susceptible isolates by broth microdilution method
Summary of the method: (§2)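 Broth microdilution in Haemophilus test medium per CLSI guidelines on clinical isolates, with H. influenzae ATCC 49247 as quality-control strain; β-lactamase production detected by nitrocefin chromogenic cephalosporin test; isolates classed by β-lactamase status and ftsI (PBP 3) sequencing of amino acids 327 to 540. Agents tested: amoxicillin, amoxicillin-clavulanic acid (2:1), cefaclor, cefuroxime, cefotaxime, cefixime.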

[4] = tested on: Haemophilus influenzae; test: Antibacterial activity against beta-lactamase nonproducing ampicillin resistant Haemophilus influenzae group IIc isolates with acrR base A insertion behind nucleotide 361 by broth microdilution method
[5] = tested on: Haemophilus influenzae; test: Antibacterial activity against Haemophilus influenzae group IIb isolates with ftsI gene mutation by broth microdilution method; summary of the method: as §1
[6] = tested on: Haemophilus influenzae; test: Antibacterial activity against beta-lactamase nonproducing ampicillin resistant Haemophilus influenzae group IIc isolates with acrR baseC insertion mutation by broth microdilution method
[7] = tested on: Haemophilus influenzae; test: Antibacterial activity against beta-lactamase nonproducing ampicillin resistant Haemophilus influenzae group IIb isolates with acrR aminoacid substitution mutation by broth microdilution method
[8] = tested on: Haemophilus influenzae; test: Antibacterial activity against Haemophilus influenzae group I isolates with ftsI gene mutation by broth microdilution method; summary of the method: as §1
[9] = tested on: Haemophilus influenzae; test: Antibacterial activity against beta-lactamase nonproducing ampicillin resistant Haemophilus influenzae group IIc isolates with acrR TTA>TGA mutation at 521 position by broth microdilution method
[10] = tested on: Haemophilus influenzae; test: (§3) Antibacterial activity against beta-lactamase nonproducing ampicillin resistant Haemophilus influenzae group IIa isolates with acrR aminoacid substitution mutation by broth microdilution method
[11] = tested on: Haemophilus influenzae; test: Antibacterial activity against beta-lactamase nonproducing ampicillin resistant Haemophilus influenzae isolate by broth microdilution method; summary of the method: as §1
[12] = tested on: Haemophilus influenzae; test: Antibacterial activity against beta-lactamase nonproducing ampicillin resistant Haemophilus influenzae isolate assessed as percent resistant isolates by broth microdilution method; summary of the method: as §1
[13] = tested on: Haemophilus influenzae; test: Antibacterial activity against beta-lactamase nonproducing ampicillin resistant Haemophilus influenzae group I isolates with acrR ATT deletion behind nucleotide 170 by broth microdilution method
[14] = tested on: Haemophilus influenzae; test: Antibacterial activity against beta-lactamase nonproducing ampicillin susceptible Haemophilus influenzae isolate assessed as percent susceptible isolates by broth microdilution method; summary of the method: as §2
[15] = tested on: Haemophilus influenzae; test: Antibacterial activity against beta-lactamase positive ampicillin resistant Haemophilus influenzae isolate by broth microdilution method; summary of the method: as §1
[16] = tested on: Haemophilus influenzae; test: Antibacterial activity against beta-lactamase nonproducing ampicillin resistant Haemophilus influenzae group IIc isolates with acrR TTA>TGA mutation at 425 position by broth microdilution method
[17] = tested on: Haemophilus influenzae; test: Antibacterial activity against beta-lactamase nonproducing ampicillin resistant Haemophilus influenzae isolate assessed as percent susceptible isolates by broth microdilution method; summary of the method: as §1
[18] = tested on: Haemophilus influenzae; test: Antibacterial activity against beta-lactamase nonproducing ampicillin resistant Haemophilus influenzae group IIc isolates with acrR mutation by broth microdilution method
[19] = tested on: Haemophilus influenzae; test: Antibacterial activity against beta-lactamase producing amoxicillin-clavulanic acid-resistant Haemophilus influenzae isolate by broth microdilution method; summary of the method: as §1
[20] = tested on: Haemophilus influenzae; test: Antibacterial activity against beta-lactamase positive ampicillin resistant Haemophilus influenzae isolate assessed as percent resistant isolates by broth microdilution method; summary of the method: as §1
[21] = tested on: Haemophilus influenzae; test: Antibacterial activity against beta-lactamase producing amoxicillin-clavulanic acid-resistant Haemophilus influenzae isolate assessed as percent resistant isolates by broth microdilution method; summary of the method: as §1
[22] = tested on: Haemophilus influenzae; test: as §3; remark: listed apart in the source
[23] = tested on: Haemophilus influenzae; test: Antibacterial activity against Haemophilus influenzae group IId isolates with ftsI gene mutation by broth microdilution method; summary of the method: as §1
[24] = tested on: Haemophilus influenzae; test: Antibacterial activity against Haemophilus influenzae group IIa isolates with ftsI gene mutation by broth microdilution method; summary of the method: as §1
[25] = tested on: Haemophilus influenzae; test: Antibacterial activity against Haemophilus influenzae group IIc isolates with ftsI gene mutation by broth microdilution method; summary of the method: as §1
[26] = tested on: Haemophilus influenzae; test: Antibacterial activity against beta-lactamase nonproducing ampicillin resistant Haemophilus influenzae group IIc isolates with acrR base C insertion behind nucleotide 496 by broth microdilution method
[27] = tested on: Haemophilus influenzae; test: Antibacterial activity against Haemophilus influenzae group III-like isolates with ftsI gene mutation by broth microdilution method; summary of the method: as §1
[28] = tested on: Haemophilus influenzae; test: Antibacterial activity against beta-lactamase nonproducing ampicillin resistant Haemophilus influenzae group IIb isolates with acrR mutation by broth microdilution method
[29] = tested on: Haemophilus influenzae; test: Antibacterial activity against beta-lactamase nonproducing ampicillin susceptible Haemophilus influenzae isolate assessed as percent resistant isolates by broth microdilution method; summary of the method: as §1
[30] = tested on: Haemophilus influenzae; test: Antibacterial activity against beta-lactamase nonproducing ampicillin resistant Haemophilus influenzae group IId isolates with acrR mutation by broth microdilution method

With `CC1(C)S[C@@H]2[C@H](NC(=O)[C@H](N)c3ccccc3)C(=O)N2[C@H]1C(=O)O` [AMPICILLIN] the MIC [1] was 2 µg/mL (≈ 5.72 µM), the MIC [2] was ≤ 0.25 µg/mL and the MIC50 [2] was ≤ 0.25 µg/mL. For the same molecule, the MIC90 [2] was 0.5 µg/mL (≈ 1.43 µM), the Activity [3] was 0% and the MIC [4] was 1 µg/mL (≈ 2.86 µM). For the same molecule, the MIC50 [5] was 1 µg/mL (≈ 2.86 µM), the MIC90 [5] was 2 µg/mL (≈ 5.72 µM) and the MIC [6] was 2 µg/mL (≈ 5.72 µM). It also gave an MIC [7] of 2 µg/mL (≈ 5.72 µM), an MIC [8] of 0.5 µg/mL (≈ 1.43 µM) and an MIC50 [8] of 0.5 µg/mL (≈ 1.43 µM). The MIC90 [8] was 2 µg/mL (≈ 5.72 µM), the MIC [9] was 2 µg/mL (≈ 5.72 µM) and the MIC [10] was 1 µg/mL (≈ 2.86 µM). For the same molecule, the MIC50 [11] was 1 µg/mL (≈ 2.86 µM), the MIC90 [11] was 2 µg/mL (≈ 5.72 µM) and the Activity [12] was 50.8%. It also gave an MIC [13] of 2 µg/mL (≈ 5.72 µM), an Activity [14] of 98.4% and an MIC50 [15] of 8 µg/mL (≈ 22.9 µM). The MIC [16] was 0.5 µg/mL (≈ 1.43 µM), the Activity [17] was 49.2% and the MIC [18] was 1 µg/mL (≈ 2.86 µM). The MIC50 [19] was ≥ 32 µg/mL, the MIC90 [19] was ≥ 32 µg/mL and the Activity [20] was 100%. It also gave an Activity [21] of 100%, an MIC [22] of 4 µg/mL (≈ 11.4 µM) and an MIC [23] of 0.5 µg/mL (≈ 1.43 µM). The MIC50 [23] was 0.5 µg/mL (≈ 1.43 µM), the MIC90 [23] was 2 µg/mL (≈ 5.72 µM) and the MIC50 [24] was 2 µg/mL (≈ 5.72 µM). It also gave an MIC90 [24] of 4 µg/mL (≈ 11.4 µM), an MIC50 [25] of 2 µg/mL (≈ 5.72 µM) and an MIC90 [25] of 2 µg/mL (≈ 5.72 µM). The MIC [26] was 0.5 µg/mL (≈ 1.43 µM), the MIC50 [27] was 1 µg/mL (≈ 2.86 µM) and the MIC90 [27] was 2 µg/mL (≈ 5.72 µM). The MIC [28] was 1 µg/mL (≈ 2.86 µM), the Activity [29] was 1.6% and the MIC [30] was 1 µg/mL (≈ 2.86 µM).

For `CO/N=C(\C(=O)N[C@@H]1C(=O)N2C(C(=O)O)=C(COC(N)=O)CS[C@H]12)c1ccco1` [CEFUROXIME], the MIC50 [2] was 0.5 µg/mL (≈ 1.18 µM), the MIC90 [2] was 1 µg/mL (≈ 2.36 µM) and the Activity [3] was 100%. For the same molecule, the MIC50 [5] was 2 µg/mL (≈ 4.71 µM), the MIC90 [5] was 2 µg/mL (≈ 4.71 µM) and the MIC [8] was 0.5 µg/mL (≈ 1.18 µM). It also gave an MIC50 [8] of 0.5 µg/mL (≈ 1.18 µM), an MIC90 [8] of 2 µg/mL (≈ 4.71 µM) and an MIC50 [11] of 2 µg/mL (≈ 4.71 µM). For the same molecule, the MIC90 [11] was 4 µg/mL (≈ 9.43 µM), the Activity [12] was 2% and the Activity [14] was 100%. For the same molecule, the MIC50 [15] was 1 µg/mL (≈ 2.36 µM), the MIC90 [15] was 1 µg/mL (≈ 2.36 µM) and the Activity [17] was 98%. For the same molecule, the MIC50 [19] was 1 µg/mL, the MIC90 [19] was 2 µg/mL and the Activity [20] was 0%. For the same molecule, the Activity [21] was 0%, the MIC [23] was 0.5 µg/mL (≈ 1.18 µM) and the MIC50 [23] was 0.5 µg/mL (≈ 1.18 µM). It also gave an MIC90 [23] of 4 µg/mL (≈ 9.43 µM), an MIC50 [24] of 2 µg/mL (≈ 4.71 µM) and an MIC90 [24] of 4 µg/mL (≈ 9.43 µM). The MIC50 [25] was 2 µg/mL (≈ 4.71 µM), the MIC90 [25] was 2 µg/mL (≈ 4.71 µM) and the MIC50 [27] was 4 µg/mL (≈ 9.43 µM). The MIC90 [27] was 8 µg/mL (≈ 18.9 µM) and the Activity [29] was 0%.

With `C=CC1=C(C(=O)O)N2C(=O)[C@@H](NC(=O)/C(=N\OCC(=O)O)c3csc(N)n3)[C@H]2SC1` [CEFIXIME] the MIC50 [2] was 0.06 µg/mL (≈ 0.132 µM), the MIC90 [2] was 0.06 µg/mL (≈ 0.132 µM) and the Activity [3] was 100%. The MIC50 [5] was 0.06 µg/mL (≈ 0.132 µM), the MIC90 [5] was 0.12 µg/mL (≈ 0.265 µM) and the MIC [8] was 0.06 µg/mL (≈ 0.132 µM). For the same molecule, the MIC50 [8] was 0.06 µg/mL (≈ 0.132 µM), the MIC90 [8] was 0.12 µg/mL (≈ 0.265 µM) and the MIC50 [11] was 0.06 µg/mL (≈ 0.132 µM). The MIC90 [11] was 0.25 µg/mL (≈ 0.551 µM), the Activity [12] was 1% and the Activity [14] was 100%. The MIC50 [15] was ≤ 0.01 µg/mL, the MIC90 [15] was 0.06 µg/mL (≈ 0.132 µM) and the Activity [17] was 99%. It also gave an MIC50 [19] of 0.06 µg/mL, an MIC90 [19] of 0.12 µg/mL and an Activity [20] of 0%. For the same molecule, the Activity [21] was 0%, the MIC50 [23] was 0.06 µg/mL (≈ 0.132 µM) and the MIC90 [23] was 0.12 µg/mL (≈ 0.265 µM). The MIC50 [24] was 0.06 µg/mL (≈ 0.132 µM), the MIC90 [24] was 0.25 µg/mL (≈ 0.551 µM) and the MIC50 [25] was 0.06 µg/mL (≈ 0.132 µM). The MIC90 [25] was 0.12 µg/mL (≈ 0.265 µM), the MIC50 [27] was 1 µg/mL (≈ 2.21 µM) and the MIC90 [27] was 4 µg/mL (≈ 8.82 µM). For the same molecule, the Activity [29] was 0%.
